Results of several laboratories.
Each line is one published result; the experiments were not run side by side.
Target: Activin receptor type-2A (ACVR2A, Homo sapiens, UniProt P27037)

COc1cnc(Nc2cccc(S(N)(=O)=O)c2)nc1N1CCN(c2ccccc2)CC1 — remaining binding (binding, competition with immobilised ligand; 1 µM): 97%
Cc1cnn2ncc(-c3ccnc(N(C)C)n3)c2c1 — remaining binding (binding; 1 µM): 74%
c1cncc(-c2cccc(Nc3nccc(NC4CCCCC4)n3)c2)c1 — remaining binding (binding, competition with immobilised ligand; 10 µM): 70%
O=C(NCCCN1CCOCC1)c1ccc(Nc2nccc(-c3cc4ccccc4s3)n2)cc1 — remaining binding (binding, competition with immobilised ligand; 1 µM): 58%
COc1ccc2c(O[C@@H]3C[C@H]4C(=O)N[C@]5(C(=O)O)CC5/C=C\CCCCC[C@H](NC(=O)OC5CCCC5)C(=O)N4C3)cc(-c3csc(NC(=O)C(C)C)n3)nc2c1C (stereo partly shown) — remaining binding (cell-free assay, competition with immobilised ligand; 1 µM): 72%
Nc1ncc2c(n1)-c1c([nH]c3ccc(C#CC4CC4)cc13)CCCC2 — remaining binding (binding, competition with immobilised ligand; 1 µM): 91%
COc1cnc(Nc2cccc(S(N)(=O)=O)c2)nc1N1CCN(c2ccccc2)C(=O)C1 — remaining binding (binding, competition with immobilised ligand; 1 µM): 100%
CCN1CCN(Cc2ccc(C(=O)Nc3ccc(C)c(Oc4ccc5c(c4)CC(=O)N5)c3)cc2C(F)(F)F)CC1 — remaining binding (binding, competition with immobilised ligand; 1 µM): 100%
O=C(Nc1c[nH]nc1C(=O)NC1CCNCC1)c1cc(F)cc(F)c1 — remaining binding (binding, competition with immobilised ligand; 1 µM): 100%
CN(CCCC(F)(F)F)c1nccc(-c2cnn3ncccc23)n1 — remaining binding (binding; 1 µM): 100%
CC1=C(C#N)C(c2ccc3c(c2)c(NC(=O)c2ccccc2C)nn3C)C(C#N)=C(C)N1 — remaining binding (cell-free assay, competition with immobilised ligand; 1 µM): 97%
O=C(c1ccc(Nc2ncc(Cl)c(-c3cc4ccccc4s3)n2)cc1)N1CCC(N2CCCC2)CC1 — remaining binding (binding, competition with immobilised ligand; 1 µM): 64%
CC(=O)Nc1c(C(C)=O)c(=O)n(C)c2nc(-c3ccc(Cl)cc3Cl)c(-c3ccc(Cl)cc3)cc12 — remaining binding (cell-free assay, competition with immobilised ligand; 1 µM): 100%
COc1ncc2cc3ccccc3nc2c1C#N — remaining binding (cell-free assay, competition with immobilised ligand; 5 µM): 85%
CN(C)c1nccc(-c2cnc3ncccn23)n1 — remaining binding (binding; 1 µM): 100%
O=C(c1ccc(Nc2nccc(-c3cc4ccccc4s3)n2)cc1)N1CCC(N2CCCC2)CC1 — remaining binding (binding, competition with immobilised ligand; 1 µM): 90%
CN(C)CC#Cc1ccc(OCCCc2sc(N3CCc4cccc(C(=O)Nc5nc6ccccc6s5)c4C3)nc2C(=O)O)c(F)c1 — remaining binding (cell-free assay, competition with immobilised ligand; 1 µM): 94%
C[C@H]1CCN(c2nccc(-c3cnn4ncccc34)n2)C1 — remaining binding (binding; 1 µM): 96%
O=C(NCCCC1CCCCC1)c1ccc(CNC(=O)c2cnn(-c3ccccc3)c2C(F)(F)F)cc1 — remaining binding (cell-free assay, competition with immobilised ligand; 0.1 µM): 83%
N[C@@H]1CCN(c2nccc(-c3cnn4ncccc34)n2)C1 — remaining binding (binding; 1 µM): 100%
O=C(Nc1cccnn1)N1CCC(=Cc2cccc(Oc3ccc(C(F)(F)F)cn3)c2)CC1 — remaining binding (cell-free assay, competition with immobilised ligand; 1 µM): 100%
CN(c1nccc(-c2cnn3ncccc23)n1)C1CC1 — remaining binding (binding; 1 µM): 100%
